# Most compounds without a hit are left out; they make up all but 1.4% or so of the library.
# GSIS activator: GLuc luminescence reporter in INS-1E cells, primary screen for activators of glucose-dependent secretion of insulin; INS-1E GLuc reporter insulin secretion, 2-3 h; activation, % at 16.6 µM; 0.61% of 370,000 active;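 active = lowest replicate activation of at least 40%, so every replicate reaches that level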;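 note: 0% = median of neutral control wells and 100% = median of IBMX positive control wells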
# ERp5 block: inhibitors of ERp5-driven insulin aggregation, primary screen, biochemical, turbidity, absorbance 650 nm, single point; Protein disulfide-isomerase A6 (Homo sapiens), Q15084; inhibition, % at 9.99 µM; 0.05% of 350,000 active; 90 min;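 active = mean replicate inhibition above about 25%, with every replicate also reaching it, limit read from the data, passing the limit was not always enough; inconclusive = only one of those two criteria met; inactive = neither criterion met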
# Target sequence (Q15084 whole entry, looked up): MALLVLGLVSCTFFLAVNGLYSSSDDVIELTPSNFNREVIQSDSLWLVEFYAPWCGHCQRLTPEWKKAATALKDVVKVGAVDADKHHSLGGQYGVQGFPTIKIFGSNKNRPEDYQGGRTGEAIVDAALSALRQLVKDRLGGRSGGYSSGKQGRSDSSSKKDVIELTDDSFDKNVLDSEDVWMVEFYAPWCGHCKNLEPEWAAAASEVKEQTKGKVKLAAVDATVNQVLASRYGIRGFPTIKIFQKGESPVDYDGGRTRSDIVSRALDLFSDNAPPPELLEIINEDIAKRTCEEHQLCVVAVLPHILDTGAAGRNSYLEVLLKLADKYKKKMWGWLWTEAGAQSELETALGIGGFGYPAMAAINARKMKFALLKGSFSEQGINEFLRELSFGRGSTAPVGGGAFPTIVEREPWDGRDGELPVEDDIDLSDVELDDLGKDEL
# PDI turbidity: inhibitors of human PDI, primary screen, biochemical, turbidity, single point, plate reader | Protein disulfide-isomerase (Homo sapiens), P07237 | 0.052% of 350,000 active | PDI insulin aggregation turbidity, A650, 90 min | AID 588391, 2011 | inhibition, % at 10 µM;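 active = mean inhibition across replicates of 30% or more, whatever share of single replicates reach that level; inconclusive = mean inhibition below 30% while every single replicate reaches 30%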
# FN deposition inh: inhibitors of fibronectin matrix deposition, primary screen, AH1F cells, Alexa488-fibronectin fluorescence, plate reader; AH1F fibroblasts, overnight; inhibition, % at 12.6 µM; 0.086% of 350,000 active; AID 743247, 2014;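 active = mean inhibition across replicates of 30% or more, regardless of how many single replicates reach that level; inconclusive = mean under 30% yet at least half of replicates reach 30%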;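 note: positive control wells lacked labelled fibronectin entirely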
#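 Assay system: AH1F fibroblast monolayer, labelled fibronectin deposition. Amount: 10000 cells per well. Also added: labelled fibronectin 24 nM. Compound: single-point pinned compound. Incubation: cell attachment 1 h, compound and FN exposure overnight. Detection: fluorescence after three HBSS washes, excitation 485 nm, emission 525 nm. Read-out: inhibition of fibronectin deposition signal.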
# HIV Env fusion: inhibitors of HIV-1 Env-driven cell-cell fusion, primary screen, HeLa-JRFL effector, CEM21 target cells, luciferase; 1.1% of 360,000 active; inhibition, % at 12.3 µM;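 active = mean replicate inhibition score of at least 50 and every replicate individually at or above 50; inconclusive = only one of the two criteria met; inactive = mean below 50 and not all replicates reaching 50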;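 note: 0% = plate neutral controls and 100% = maraviroc near 300 nM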
# * marks the source's active call; other numbers are inactive results; ? = inconclusive; . = no result given; [ ] = remark or other dose.
SMILES,GSIS activator,ERp5 block,PDI turbidity,FN deposition inh,HIV Env fusion
COc1ccc(NC(=O)Nc2ccc3c(c2)C(=O)N([C@H](C)CO)C[C@H](C)[C@H](CN(C)Cc2ccc(Cl)c(Cl)c2)OCCCC[C@H](C)O3)cc1,-6,-6,.,.,91*[16.7 µM]
COCC(=O)N1[C@H](CO)[C@@H](c2ccc(-c3cccc(F)c3)cc2)C12CN(C(=O)C1CC1)C2,-15,-3,.,-3,.
COc1ccc(CCN2C(=O)c3[nH]nc(-c4ccccc4O)c3C2c2ccccc2)cc1OC (stereo not given),.,.,-3,-15,147*
O=C(Nc1ccc([N+](=O)[O-])cc1)Nc1ccc(Cl)cc1F,-2,-1,-5,-1,66*
COc1ccc(C(=O)c2sc3nc(-c4ccccc4)ccc3c2N)cc1OC,.,.,-4,-50,-194
CC(=O)c1c(C)oc2ccc(NS(=O)(=O)c3ccc(F)cc3C)cc12,223*,0,-12,1,0
C[C@@H]1CN([C@@H](C)CO)C(=O)c2cc(NS(=O)(=O)c3cccs3)ccc2O[C@@H](C)CCCCO[C@H]1CN(C)Cc1ccc(C(F)(F)F)cc1,-24,-9,.,.,58*[16.7 µM]
CC(C)NC(=O)N[C@@H]1CC[C@@H](CC(=O)N2CCCCC2)O[C@@H]1CO,6,-2,.,-1,-12[16.7 µM]
O=C(CCc1nc(-c2ccccc2F)no1)Nc1cccnc1,17,-7,3,.,59*
O=C(NCC[C@H]1CC[C@@H](NC(=O)c2cnccn2)[C@@H](CO)O1)Nc1ccc(F)cc1,-6,0,.,-4,3[16.7 µM]
CCOc1ccc(-n2c(-c3ccc(Br)cc3)c[n+]3c2CCCCC3)cc1,-71,5,1,-2,38
CC12CCC(=O)C=C1CCC1C2CCC2(C)C1CC1C3C(=O)N(Cc4ccccc4)C(=O)C3CC(=O)C12 (stereo not given),.,7,6,8,61*
C[C@@H]1CCCCO[C@H](CN(C)C(=O)Cc2ccccc2)[C@@H](C)CN([C@H](C)CO)C(=O)c2cc(NS(=O)(=O)c3cn(C)cn3)ccc2O1,-8,0,.,.,10[16.7 µM]
CCOCC(=O)Nc1c(C(=O)OCC)oc2ccccc12,44*,.,2,1,-15
CC(=O)N(C)C[C@@H]1Oc2c(cccc2N(C)C)C(=O)N(C)C[C@H]1C,4,.,.,3,.
COCC(=O)N1[C@@H](CO)[C@@H](c2ccc(-c3ccccc3)cc2)C12CN(C(C)=O)C2,3,-8,.,0,.
CCOC(=O)C1=C(C)N(c2ccc(C)cc2)C(=O)/C1=C\c1cccs1,.,.,-7,-3,4
COCCN(C(=O)CCl)C(C(=O)NC1CCCCC1)c1ccccc1C (stereo not given),24,-2,-2,-3,60*
Cc1ccc(S(=O)(=O)c2ncccc2N)cc1,4,2,0,11,5
O=S(=O)(N[C@@H]1CC[C@H](CCn2cc(-c3cccc(F)c3)nn2)O[C@@H]1CO)c1ccccc1,-8,2,.,.,21[16.7 µM]
COc1ccc(-c2cnc3c(c2)C(=O)N([C@@H](C)CO)C[C@@H](C)[C@H](CN(C)C(=O)Cc2ccccn2)O3)cc1,-1,-1,.,.,-15[16.7 µM]
C[C@@H]1CN([C@H](C)CO)C(=O)c2cc(-c3ccncc3)cnc2O[C@H]1CN(C)C(=O)C1CC1,4,.,.,-1,-13[16.7 µM]
Cc1ccc(O)c(-c2cc(C(F)(F)C(F)F)nc(-c3ccccc3)n2)c1,.,.,14,.,.
CCCNC(=O)c1ccccc1NC(=O)c1ccccc1N(C)S(=O)(=O)c1ccccc1,7,.,1,-3,72*
Cc1ccc(NC(=O)CNC(=O)c2sc3ccccc3c2Cl)nc1,70*,-11,0,-4,-12
SMILES,GSIS activator,ERp5 block,PDI turbidity,FN deposition inh,HIV Env fusion
CCN(CC)c1ccc(Nc2cc3n(c(=O)n2)CCc2cc(OC)c(OC)cc2-3)cc1,26,3,-10,20,12
C[C@@H]1CC2=C(C(=O)OC(C)(C)O2)[C@H](c2ccc(F)cc2)O1,56*,9,.,3,-12
COc1ccc(C(=O)c2ccc(OC)c(OC)c2)cc1,56*,.,-1,-5,16
CCc1ccc(C2NC(=S)NC3=C2C(=O)N(c2ccccc2OC)C(c2ccc(CC)cc2)N3)cc1 (stereo not given),127*,.,17,-17,-60
CN(c1ccc(C(=O)N2CCN(Cc3ccc4c(c3)OCO4)CC2)cc1)S(=O)(=O)c1ccccc1,-27,.,4,2,?
Cc1nn(-c2ccccc2)c2nc(C(F)F)cc(C(F)F)c12,70*,-31,4,-4,.
COc1cc2c3nnc(-c4ccc(F)cc4)c-3cn(Cc3ccccc3F)c2cc1OC,12,0,-5,-55,6
COC(=O)[C@]12C[C@H](CC(=O)NCc3ccc(OC)c(OC)c3)C(=O)N(Cc3ccc4c(c3)OCO4)C1=C[C@H](C(C)(C)C)O[C@@H]2C,.,1,.,-4,39
COc1ccc(C#Cc2ccc([C@@H]3[C@H](CO)N4CCCCN(Cc5ccccc5F)C[C@@H]34)cc2)cc1,50*,-7,.,.,.
Cc1ccc2c(c1)[C@H]1[C@H](CO2)[C@H](c2ccccc2)[C@]2(C)C(=O)N(Cc3ccc(F)cc3)CC(=O)N12,-4,1,3,1,62*
CCCN1C[C@H](C)[C@H](OC)CN(C)C(=O)c2cc(NC(=O)C3CCC3)ccc2OC[C@H]1C,2,.,.,-8,-4[16.7 µM]
CCn1c(SCC(=O)NCCc2ccc(OC)c(OC)c2)nc2c([nH]c3ccccc32)c1=O,-2,0,-4,-12,70*
O=C(C[C@H]1C[C@@H]2c3cc(NC(=O)Nc4ccc(F)cc4)ccc3O[C@@H]2[C@@H](CO)O1)NCC1CC1,2,.,.,-1,95*[16.7 µM]
O=S(=O)(c1ccc(-c2csc(Nc3ccc(Br)cc3)n2)cc1)N1CCCC1,89*,.,0,-5,35
